Screens (PubChem BioAssay)
An excerpt weighted towards active compounds, which were near 3.1% of everything screened.
SIRT5 block: inhibitors of human sirtuin-5 desuccinylase | Purified SirT5, succinyl-peptide AMC, trypsin-coupled fluorescence | AID 652115 | Q9NXA8 | inhibition, % at 15 µM | 1.1% of 330,000 active; in the data active means inhibition above about 15%
Ecoli rRNA inh: selective bacterial rRNA inhibition in E. coli; E. coli WT GFP vs humanized-ribosome RFP mutants, fluorescence, 24 h; stronger effect = lower value; DMSO median 0, no signal -100; GFP signal change (wild-type ribosome), % (concentration not given with the values); 1.6% of 350,000 active; AID 720706;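 active means significant combined selectivity score with lowered wild-type GFP, culture density cut under 30%, mutant RFP and density less affected; inactive means any of these conditions unmet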
ERAP1 HTS inh: ERAP1 (human) enzyme inhibition; Q9NZ08; recombinant ERAP1, Leu-AMC fluorescence, 60 min; inhibition, % at 10.7 µM; 0.15% of 340,000 active;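 active means mean replicate inhibition of at least 30%, or all replicates individually reaching that 30% level; inactive means mean below 30% and not every replicate reaching it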;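 further: 0% = neutral control wells and 100% = L-leucinethiol positive control wells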
CFTR F508del cor: correctors of CFTR F508del function in bronchial epithelial cells; 0.36% of 350,000 active; AID 720511; CFBE cells, YFP halide quenching; stimulated with forskolin plus potentiator P3; % fluorescence drop versus neutral controls; activity (quench increase), % at 7.58 µM;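 active means mean added fluorescence quench of at least 8% versus neutral control, with both replicates also reaching 8%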;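 further: cells transiently co-express mutant CFTR-F508del with the halide-sensitive YFP; corrector assay measuring rescue of mutant channel to the surface after 24 h compound exposure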
S100A4 inh HTS: blocks human S100A4 binding to myosin IIA peptide; AID 652163; 0.14% of 360,000 active; P26447; inhibition, % at 10.7 µM; S100A4/TAMRA-MyoIIA peptide fluorescence polarization;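 active means mean inhibition of at least 70% across replicates, with every replicate also reaching that level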
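Assay system: human S100A4 monomer with TAMRA-labelled myosin IIA peptide / Buffer or medium: Calcium-containing HEPES buffer, pH 7.2 / Reagent: TAMRA-labelled myosin IIA heavy-chain peptide probe, 5 nM / Compound: one dose per compound / Timing: polarization read 5 min after assay mix addition, stable 5–60 min / Benchmarks: neutral control DMSO, positive control TFP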
An asterisk follows results filed as active; . = no result given.

SMILES | SIRT5 block | Ecoli rRNA inh | ERAP1 HTS inh | CFTR F508del cor | S100A4 inh HTS
COc1ccccc1CCNC(=O)c1cccc(NC(=O)CC2SC(N3CCCCC3)=NC2=O)c1 (stereo unspecified) | -1 | -21* | -6 | -9 | -1
CC[n+]1c(C)cc(C)n1-c1ccccc1 | 0 | 9 | 102* | 0 | -2
CCOc1ccc(-c2nc(-c3cccs3)c(CC(=O)O)s2)cc1OC | -4 | -19* | -8 | 0 | 4
CC(=Nc1ccccc1)C1=C(O)CCCC1=O | -7 | 13 | 36* | 0 | -8
CC(C)(C)c1ccc(S(=O)(=O)N2CCN(C3CCCC3)CC2)cc1 | -4 | 0 | 2 | 0 | -6
Clc1cccc(CN2CCN(Cc3nc(CCc4ccccc4)no3)CC2)c1 | -2 | -32* | -4 | -1 | -4
CSc1nsc(NC(=O)OCc2ccc(Cl)cc2)n1 | -3 | -40 | -1 | -3 | 5
CN(C)C(=O)c1cccc(-c2ccc([C@@H]3[C@@H](CO)N4C(=O)CN(C(=O)C5CCCCC5)C[C@H]34)cc2)c1 | -4 | 5 | 1 | 0 | 20
Cc1cc(OCc2cc(C(=O)NC(C)c3cnn(C)c3)no2)cc(C)c1Cl (stereo unspecified) | . | . | 5 | 0 | -3
O=C(C[C@H]1CC[C@@H]2[C@H](COC[C@@H](O)CN2Cc2ccc(Cl)cc2)O1)NCc1ccccc1Cl | -2 | -25 | -1 | -4 | -3
CCCCn1nnc(NC(=S)NC(=O)c2cccs2)n1 | 21* | 1 | -4 | . | -3
COc1ccc(-c2ccc3c(c2)O[C@H](CN(C)Cc2cccnc2)[C@H](C)CN([C@H](C)CO)S3(=O)=O)cc1 | 1 | -19 | -1 | 3 | 1
CCCN(C)C[C@H]1Oc2ncc(-c3ccccc3F)cc2C(=O)N([C@@H](C)CO)C[C@@H]1C | -4 | 1 | 1 | 2 | -19
O=C/C=C/c1ccc(-c2ccccc2)cc1 | 2 | . | 3 | -6 | 10
CC(C)(C)OC(=O)N(CCc1ccccc1)Cc1ccccc1OCc1cccc(NC(=O)C2CCCC2)c1 | 29* | 1 | 6 | 3 | -3
CO[C@@H]1CN(C)C(=O)c2ccc(NS(C)(=O)=O)cc2OC[C@@H](C)N(C(=O)C2CCCC2)C[C@@H]1C | -4 | -1 | 2 | 0 | -4
CC1(C)Cc2ccccc2C(CSc2ccccc2C(=O)O)=N1 | 3 | -25* | -1 | -2 | 10
CCn1nc(C)c(Br)c1-c1nc(-c2cccc(C)c2)no1 | 0 | 9 | . | 1 | 6
Cc1cc(C)nc(N2CCC(C(=O)NCCc3ccc(Cl)cc3)CC2)n1 | 15* | 7 | -1 | -4 | 15
O=C(C[C@@H]1C[C@H]2c3cc(NS(=O)(=O)c4ccccc4)ccc3O[C@H]2[C@@H](CO)O1)N1CCOCC1 | -1 | -2 | 1 | 1 | 111*
COC(=O)C1=CN(c2ccc3c(c2)OCO3)C(N)=C(C#N)C1c1cccc(F)c1 (stereo unspecified) | 2 | -9 | -1 | 11* | 2
Cc1ccc(-c2c[n+](CC(=O)Nc3nc(-c4ccccc4)cs3)c3n2CCC3)cc1 | -2 | -47* | 4 | -1 | -1
CSc1ccc(NC(=O)Nc2cccn(Cc3ccccc3)c2=O)cc1 | -7 | -30* | 0 | 1 | -4
Cc1ccc(S(=O)(=O)Nc2cccc3c2O[C@@H](CN(C)CC2CC2)[C@H](C)CN([C@H](C)CO)C3=O)cc1 | -2 | 3 | 2 | 1 | 9
COCC(=O)N[C@H]1CC[C@H](CC(=O)NCc2ccccc2OC)O[C@H]1CO | 1 | 4 | 2 | -5 | -4
CCCCN(C(=O)CCn1c(=O)oc2ccccc21)c1ccccc1 | -3 | -27* | -3 | 1 | 2
Cc1ccc(NC(=O)CNCc2cccs2)c(Br)c1 | 0 | -27* | 1 | -2 | -3
CCc1cc(=O)oc2c(CN3CCN(C)CC3)c(O)ccc12 | -116 | 8 | 36* | 2 | 2
CNC(=O)C[C@H]1CC[C@@H]2[C@H](COc3ccc(NC(=O)C4CC4)cc3C(=O)N2C)O1 | . | -1 | . | 0 | .
